Experimental data taken from ChEMBL document CHEMBL5113474, “Triazole-substituted phenylboronic acids as tunable lead inhibitors of KPC-2 antibiotic resistance” (Eur J Med Chem, 2022).
≈ marks a conversion by molar mass, not a printed value. Calls of active or inactive are those of the source. No cut-off for these calls is given here.

Assays:
Escherichia coli [1] = format: functional, BL21 (DE3); conditions: time 16-18 hrs
Bacteria = assay: Inhibition of bacterial beta-lactamase KPC-2 expressed in Escherichia coli BL21 (DE3) using nitrocefin as substrate at 1 uM by spectrophotometric analysis relative to control
Procedure, shortened: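 Purified recombinant KPC-2 tested against the chromogenic β-lactam nitrocefin at 1 µM inhibitor. Hydrolysis was followed as the rise in absorbance at 482 nm (ε482 = 17,400 M-1 cm-1). Activity is expressed as percent inhibition relative to an uninhibited control.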

[2] = Inhibition of bacterial beta-lactamase KPC-2 expressed in Escherichia coli BL21 (DE3) using nitrocefin as substrate assessed as inhibition constant by Cheng-Prusoff equation analysis; design: species or system Bacteria
Escherichia coli [3] = assay: Antibacterial activity against Escherichia coli NCTC10418; format: functional
Escherichia coli [4] = assay: microbe, parasite or virus in culture; format: functional; conditions: BL21 (DE3), dose 50 µg/ml, time 16-20 hrs
Escherichia coli [5] = assay: microbe, parasite or virus in culture; format: functional; conditions: BL21 (DE3), dose 50 µg/ml, time 16-20 hrs; remark: listed apart in the source
Escherichia coli [6] = assay: microbe, parasite or virus in culture; format: functional; conditions: BL21 (DE3), dose 5 µg/ml, time 16-20 hrs
Escherichia coli [7] = assay: microbe, parasite or virus in culture; format: functional; conditions: BL21 (DE3), dose 5 µg/ml, time 16-20 hrs; remark: listed apart in the source
Escherichia coli [8] = assay: Potentiation of cefotaxime induced antibacterial activity against Escherichia coli expressing CMY-4/TEM-1 assessed as cefotaxime MIC at 5 ug/ml incubated for 16 to 20 hrs by microdilution method; format: functional; conditions: dose 5 µg/ml, time 16-20 hrs
Procedure, shortened: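 Cefotaxime MIC re-measured with the boronic acid inhibitor held at a fixed 5 μg/mL, lowered from an earlier 50 μg/ml fixed-dose combination; MICs interpreted against CLSI susceptibility categories.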

[9] = Cytotoxicity against HEK293 cells assessed as cell viability at 5 to 50 ug/ml incubated for 24 hrs by MTT assay relative to control; conditions: human, at 5 to 50 µg/mL
[10] = Cytotoxicity against HEK293 cells assessed as cell viability at 5 to 50 ug/ml incubated for 24 hrs in presence of cefotaxime by MTT assay relative to control; conditions: human, at 5 to 50 µg/mL
physchem [11] = conditions: 0.1 M phosphate buffer, pH 4.3
[12] = Solubility of the compound at 0.1 mM in 0.1 M phosphate buffer; format: physicochemical; conditions: 100 µM
[13] = Inhibition of class C […]beta-lactamase AmpC (unknown origin); design: species or system Bacteria
[14] = Inhibition of beta-lactamase TEM-1 (unknown origin); design: species or system Bacteria
[15] = Inhibition of Metallo-beta-lactamase VIM-1 (unknown origin); design: species or system Bacteria
[16] = Inhibition of beta-lactamase OXA (unknown origin); design: species or system Bacteria
[17] = Inhibition of beta-lactamase KPC-2 (unknown origin); design: species or system Bacteria
[18] = Inhibition of beta-lactamase SHV-12 (unknown origin); design: species or system Bacteria
Klebsiella pneumoniae = assay: Antibacterial activity against Klebsiella pneumoniae harboring OXA-48 assessed as bacterial growth inhibition incubated for 16 to 20 hrs by microdilution method; format: functional; conditions: time 16-20 hrs
Escherichia coli [19] = assay: Antibacterial activity against Escherichia coli expressing CMY-4/TEM-1 assessed as bacterial growth inhibition at 0.06 to 64 ug/ml incubated for 16 to 20 hrs by microdilution method; format: functional, organism-based; conditions: dose 0.06-64 µg/ml, time lower […], time upper 20.0 hrs
Proteus mirabilis = assay: Antibacterial activity against Proteus mirabilis producing CTX-M-14/CMY-2 assessed as bacterial growth inhibition incubated for 16 to 20 hrs by microdilution method; format: functional; conditions: time 16-20 hrs
physchem [20] = conditions: 0.1 M phosphate buffer
[21] = Inhibition of beta-lactamase CTX-M (unknown origin); design: species or system Bacteria
[22] = Inhibition of beta-lactamase PDC-3 (unknown origin); design: species or system Bacteria
[23] = Inhibition of beta-lactamase P99 (unknown origin); design: species or system Bacteria

SMILES: OB(O)c1cc(-n2cc(-c3ccsc3)nn2)c(F)cc1F
- inhibition zone (IZ) (Escherichia coli [1]): 28.8 mm
- inhibition (Bacteria): 21%
- Ki [2]: 1840 nM
- MIC (Escherichia coli [3]): > 64 µg/mL
- MIC (Escherichia coli [4]): ≤ 0.06 µg/mL
- MIC (Escherichia coli [5]): ≤ 0.06 µg/mL
- MIC (Escherichia coli [6]): ≤ 0.06 µg/mL
- MIC (Escherichia coli [7]): 4 µg/mL (≈ 13 µM)
- MIC (Escherichia coli [8]): 0.12 µg/mL
- viability at 24 h [9]: > 80%
- viability at 24 h [10]: > 80%
- pKa at 100 µM (physchem [11]): 6.27

SMILES: OB(O)c1cc(-n2cc(-c3ccsc3)nn2)cc(F)c1F
- inhibition zone (IZ) (Escherichia coli [1]): 19.8 mm
- Ki [2]: 5900 nM
- solubility [12]: Insoluble

SMILES: O=C(O)c1cccc2c1OB(O)C(NC(=O)C1CCCCC1)C2 (stereo not drawn)
- IC50 [13]: 68 nM
- IC50 [14]: 2.6 nM
- IC50 [15]: 1000 nM
- IC50 [16]: 220 nM

SMILES: O=C(Cc1cccs1)N[C@H](B(O)O)c1cccc(C(=O)O)c1
- Ki [13]: 1 nM
- IC50 [17]: 60 nM
- IC50 [18]: 40 nM

SMILES: CO/N=C(\C(=O)N[C@@H]1C(=O)N2C(C(=O)O)=C(COC(C)=O)CS[C@H]12)c1csc(N)n1 [CEFOTAXIME]
- MIC (Klebsiella pneumoniae): 2 µg/mL (≈ 4.39 µM)

SMILES: C[C@@H](O)[C@H]1C(=O)N2C(C(=O)O)=C(S[C@@H]3CN[C@H](C(=O)N(C)C)C3)[C@H](C)[C@H]12 [MEROPENEM]
- Activity (Escherichia coli [19]): Active
- MIC (Proteus mirabilis): 0.25 µg/mL (≈ 0.652 µM)
- MIC (Klebsiella pneumoniae): 0.5 µg/mL (≈ 1.3 µM)

SMILES: NCc1ccc(C(=O)NC2Cc3cccc(C(=O)O)c3OB2O)cc1 (stereo not drawn)
- IC50 [13]: 270 nM
- IC50 [14]: 8.1 nM
- IC50 [15]: 61 nM
- IC50 [16]: 2000 nM

SMILES: O=[N+]([O-])c1ccc(F)c(B(O)O)c1
- inhibition zone (IZ) (Escherichia coli [1]): 30.5 mm
- pKa at 100 µM (physchem [11]): 6.03
- pKa (physchem [20]): 6

SMILES: CC(C)(O/N=C(/C(=O)NCB(O)O)c1cnc(N)s1)C(=O)O
- Ki [21]: 4 nM

SMILES: O=C(Cc1cccs1)N[C@@H](Cn1cc(-c2cccc(C(=O)O)c2)nn1)B(O)O
- IC50 [17]: 40 nM
- IC50 [18]: 140 nM
- Ki [22]: 8 nM
- Ki [23]: 14 nM
